# According to PubChem BioAssay AID463111 (Johns Hopkins Ion Channel Center, 2010):
# Screen size: about 310,000 compounds; about 2,800 (0.9%) were called active. This is one part of a sample in which actives are shown more often than they occur.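 Rule for the calls: active = B-score of the integrated calcium signal more than 4 SD below the library mean, with starting fluorescence not abnormally high; inactive = the rest.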
# Experiment: RGS4 potentiators or activators, primary screen, cell-based, HEK293 M3R inducible RGS4, calcium flux (AID 463111);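 for B-score: negative B-score means reduced calcium response which marks RGS4 activation or potentiation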
# Details: HEK293 M3R/inducible RGS4, carbachol calcium flux Fluo4, at 10 µM; hits give low values
# Outline: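 Material: M3R-expressing HEK293 line, RGS4 induced by doxycycline | Schedule: Overnight RGS4 induction, 30 min dye load 37 °C, 20 min compound RT | Measured by: Fluo4 fluorescence kinetic imaging of calcium | Read-out: Integrated calcium ratio converted to B score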
row,Structure (SMILES),B-score
1,O=[N+]([O-])c1cc([N+](=O)[O-])c(Oc2cc(F)cc(F)c2F)cc1NN1CCCCC1,-7.39 (active)
2,COc1ccc(-c2nn(-c3ccccc3)cc2/C=C2/SC(=S)N(CCCC(=O)O)C2=O)c(C)c1,inactive
3,COC(=O)c1cc2occc2n1Cc1nc(-c2ccccc2C)oc1C,-7.3 (active)
4,C=CCn1c(=N)n(CC(O)COc2ccc(OC)cc2)c2ccccc21 (configuration not stated),inactive
5,O=C(Nc1ccccc1C(=O)N1CCOCC1)C1CCC(=O)N1C1CCCC1 (configuration not stated),inactive
6,COC(=O)c1ccc(C2C3=C(Nc4nnnn42)c2ccccc2OC3)cc1 (configuration not stated),inactive
7,CCOc1ccc(S(=O)(=O)Nc2ccc(C(=O)NCCCN3CCCC3=O)cc2)cc1,inactive
8,CCOC(=O)c1c(NC(=O)CSc2cn(CC)c3ccccc23)sc2c1CCC2,inactive
9,COCCCn1c(CCC(=O)O)ccc1-c1ccc(F)cc1,inactive
10,O=C(Nc1nccs1)C1CCN(S(=O)(=O)c2ccc(Cl)c(C(F)(F)F)c2)CC1,inactive
11,Cc1ccc(SCC(=O)Nc2ccc3c(c2)OCCO3)cc1,inactive
12,CCC(C(=O)OC)n1cnc2scc(-c3ccc(C)cc3)c2c1=O (configuration not stated),inactive
13,C=CCN(C(=O)Cn1ncc2c1-c1cc(C)ccc1OC2)c1ccccc1,inactive
14,C=CCn1c(SCC(=O)Nc2nc3ccccc3s2)nnc1-c1ccccc1O,inactive
15,CC1(C)C=C2[C@H]3CC[C@@H]4[C@@]5(C)CCC(=O)C(C)(C)[C@@H]5CC[C@@]4(C)[C@]3(C)CC[C@@]2(C(=O)O)CC1,-9.3 (active)
16,COC(=O)c1ccccc1NC(=O)CN(Cc1ccc(Cl)cc1)S(C)(=O)=O,inactive
17,CN1C=CC=C/C1=C1\SC(=S)N(Cc2ccccc2)C1=O,-9.24 (active)
18,COc1ccc(CC2(CO)CCN(Cc3cnn(C)c3)CC2)cc1,inactive
19,CCCCCCCCCCOC(=O)Cn1c(COc2ccc(C)cc2)[n+](C)c2ccccc21,-8.44 (active)
20,O=C(Nc1cccc(Cl)c1)c1cc([N+](=O)[O-])ccc1N1CCN(CCO)CC1,inactive
21,CC1(c2ccc3ccccc3c2)NC(=O)N(CC(N)=O)C1=O (configuration not stated),inactive
22,Cc1cc2oc3ccc(NCCC4CCCN4C)cc3c(=O)c2cc1C (configuration not stated),-9.61 (active)
23,O=C1c2ccccc2C(=O)c2c1cccc2N1CCN(C/C=C/c2ccccc2)CC1,inactive
24,CCCCCCCCCCOC(=O)Cn1c(COc2cccc(OC)c2)[n+](C)c2ccccc21,inactive
25,C#CC(CCN1CCCCC1)(OC)c1ccccc1 (configuration not stated),-8.27 (active)
26,Cc1cc([N+](=O)[O-])ccc1NC1CCCC1,inactive

row,Structure (SMILES),B-score
1,COc1ccc(N2CCN(C(=O)C3CCN(C(=O)c4ccccc4Cl)CC3)CC2)cc1,inactive
2,Cc1ccc(-c2nc(-c3cccnc3)sc2CC(=O)Nc2ccc(C)c(Cl)c2)cc1,inactive
3,CCC1CCCCN1CCCNC(=O)Cn1nc(-c2ccccc2)ccc1=O (configuration not stated),inactive
4,CCOc1ccc(N2C(=O)Nc3ccccc3C2(O)C(=O)NCc2ccco2)cc1 (configuration not stated),inactive
5,COc1ccc(C(=O)Oc2ccc(-c3nnco3)cc2)cc1S(=O)(=O)N1CCOCC1,inactive
6,CCOC(=O)c1c(NC(=O)Cn2nc(C(F)(F)F)cc2C)sc2c1CCC2,inactive
7,CCc1ccc(OCC(=O)N(Cc2ccccc2)C2CCS(=O)(=O)C2)cc1 (configuration not stated),inactive
8,Cc1cc(Cl)ccc1OCc1nc(-c2ccncc2)no1,inactive
9,O=C1NCC(=O)N(Cc2ccccc2)/C1=C/c1ccccc1,inactive
10,Cc1ccc(-c2nc(CS(=O)(=O)CC(=O)NCc3ccc4c(c3)OCO4)c(C)o2)cc1,inactive
11,Cc1oc2c(F)c(F)c(F)c(F)c2c1S(=O)(=O)Nc1cccc(C(F)(F)F)c1,-9.29 (active)
12,COc1ccc(-c2cc(C(=O)Nc3ccccc3O)c3ccccc3n2)cc1,inactive
13,COc1ccccc1CNC(=O)C1CCN(C(=O)[C@@H]2Cc3ccccc3CN2)CC1,inactive
14,Cc1ccc(S(=O)(=O)NCc2ccc(C(=O)NC3CCC(C)CC3)cc2)cc1 (configuration not stated),inactive
15,Cc1ccc(C(C)(C)C)c(OCCCCN2CCCC2)c1,inactive
16,CN(C)CCCNC(=O)c1cc(C(=O)Cc2ccc(Cl)cc2)c[nH]1,inactive
17,O=C(CN1CCC(NC(=O)C2CC2)CC1)Nc1ccccc1[N+](=O)[O-],inactive
18,O=C(c1ccc(-n2cnnn2)cc1)N1CCN(C(c2ccccc2)c2ccccc2)CC1,-7.43 (active)
19,COc1cccc(N(CC(=O)NC2CCCC2)C(=O)CCCC(=O)Nc2ccccn2)c1,inactive
20,CCN1C(=O)[C@H]2[C@@H](c3ccc(C)cc3)N3C(=O)N(c4cccc(Br)c4)C(=O)[C@@]3(CC)[C@H]2C1=O,inactive
21,CN1CCN(CCCNC(=O)c2ccc(/C=C3\Oc4ccccc4N(Cc4ccc(Cl)cc4)C3=O)cc2)CC1,-7.39 (active)
22,Cc1nc(N2CCN(c3ccccn3)CC2)c2c(C)c(C(=O)Nc3ccc(F)cc3)sc2n1,-9.74 (active)
23,CC(NS(=O)(=O)c1ccc(OCC(=O)N2CCCC2)cc1)c1ccccc1 (configuration not stated),inactive
24,O=C(Nc1ccccc1C(=O)Nc1ccncc1)c1ccc([N+](=O)[O-])cc1,inactive
25,CCCCOc1ccc(C(=O)NN2CCN(C)CC2)cc1,inactive
26,Cc1ccccc1-n1nc(SCC(=O)O)sc1=S,inactive
